Only some compounds are listed: those with a hit (about 2.5% of all), similar ones and a draw of the others.
E-selectin induc: induces E-selectin expression in human endothelial cells; HUVEC E-selectin immunofluorescence imaging; normalized: neutral wells 0, TNF-alpha wells 100; AID 686992; P16581; 260,000 tested, 0.37% active; activation, % at 7.58 µM;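 active means mean E-selectin-positive cell signal at least 10% of the positive control, reached in at least 60% of replicates, without over 20% cell loss; inconclusive means no rule given, readout overlaps actives, possibly toxicity-flagged; inactive means the rest, including those meeting only one limit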
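Read-out: % PE-positive cells | Test system: HUVEC | Doses: One compound dose added by pin transfer | Buffer or medium: EGM-2 over gelatin coat | Signal: Immunofluorescence imaging | Benchmarks: TNF-alpha, DMSO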
PglD DTNB: PglD (C. jejuni) enzyme inhibition; inhibition, % at 12.5 µM; 360,000 tested, 0.098% active; purified PglD enzyme, DTNB colorimetric CoA detection; in the data active means inhibition above about 16%, passing the limit was not always enough; inconclusive means no clear call, values can overlap the other calls
DENV2 CPE: inhibitors of DENV2 cytopathic effect | DENV2-infected cells, cytopathic effect rescue, plate reader | CPE inhibition, % at 9.99 µM | 350,000 tested, 1.7% active; in the data active means CPE inhibition above about 20%, passing the limit was not always enough; inconclusive means no clear call, values can overlap the other calls; tested in BHK-21 cells;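 further: 0% = median of neutral control wells and 100% = median of positive control wells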
ERAP1 HTS inh: inhibitors of human ERAP1 aminopeptidase. recombinant ERAP1, Leu-AMC fluorescence, 60 min. 340,000 tested, 0.15% active. AID 652197. inhibition, % at 10.7 µM. Q9NZ08;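 active means mean replicate inhibition of at least 30%, or all replicates individually reaching that 30% level; inactive means mean below 30% and not every replicate reaching it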;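 further: 0% = neutral control wells and 100% = L-leucinethiol positive control wells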
SIRT5 inh: inhibitors of human sirtuin-5 desuccinylase | Q9NXA8 | Purified SirT5, succinyl-peptide AMC, trypsin-coupled fluorescence | inhibition, % at 15 µM | 330,000 tested, 1.1% active | AID 652115; in the data active means inhibition above about 15%; inconclusive means no clear call, values can overlap the other calls
Active calls of the source: *.

For O=C(Nc1nc2ccc(Oc3ccccc3)cc2s1)c1cc([N+](=O)[O-])ccc1N1CCOCC1 the results were PglD DTNB -7.
Screening C[C@H](CO)N1C[C@H](C)[C@H](CN(C)Cc2ccncc2)Oc2ccc(NC(=O)CCCN(C)C)cc2C1=O returned E-selectin induc 0, PglD DTNB 0, DENV2 CPE -7, ERAP1 HTS inh 1 and SIRT5 inh -1.
`CCC(=O)Nc1ccc(NC(=O)CSc2nnc(-c3ccc(O)cc3)n2CC2CCCO2)cc1` (stereo not drawn) gave E-selectin induc 0, PglD DTNB 2, DENV2 CPE -8, ERAP1 HTS inh 8 and SIRT5 inh -6.
For CCCCCCCc1c(C#N)c(N)[nH]c(=S)c1C#N the results were E-selectin induc 2, DENV2 CPE -3 and SIRT5 inh 0.
O=C(c1cccc(F)c1)N1CCCCN2[C@H](CO)[C@@H](c3ccc(-c4ccccc4)cc3)[C@@H]2C1 was read as E-selectin induc 0, PglD DTNB -5, DENV2 CPE -13, ERAP1 HTS inh 5 and SIRT5 inh 2.
For COc1ccc(C(=O)c2[nH]c(N)c(C(=O)NCCc3c[nH]c4ccccc34)c2-c2c(F)cccc2Cl)cc1 the results were E-selectin induc 1, DENV2 CPE 67*, ERAP1 HTS inh -4 and SIRT5 inh -2.
COc1ccc(-c2cc3ccc(OCc4nn[nH]n4)cc3oc2=O)cc1OC was read as PglD DTNB -3, ERAP1 HTS inh -1 and SIRT5 inh 5.
Screening CCC(=O)Nc1ccc2c(c1)C(=O)N(C)C[C@@H](OC)[C@H](C)CN(C(=O)c1ccccn1)[C@@H](C)CO2 returned E-selectin induc 0, PglD DTNB 3, DENV2 CPE 27*, ERAP1 HTS inh -1 and SIRT5 inh 0.
Screening CCOC(=O)C(C)Oc1cc(Cl)c(C=O)cc1OC (stereo not drawn) returned DENV2 CPE 6, ERAP1 HTS inh 4 and SIRT5 inh 16*.
`O=C(c1cccc(F)c1)N1C[C@@H]2[C@H](c3ccccc31)[C@H](CO)N2C(=O)C1CCOCC1` gave E-selectin induc -1, PglD DTNB -2, DENV2 CPE 23*, ERAP1 HTS inh 2 and SIRT5 inh -5.
COc1cccc(-c2ccc([C@@H]3[C@H](CO)N4CCCCN(C(=O)c5ccc(F)cc5)C[C@@H]34)cc2)c1 was read as E-selectin induc 0, PglD DTNB 3, DENV2 CPE 41*, ERAP1 HTS inh 2 and SIRT5 inh 6.
For O=C(CSc1nncn1-c1ccccc1)Nc1cccc(S(=O)(=O)N2CCCCC2)c1 the results were DENV2 CPE inconclusive, ERAP1 HTS inh 2 and SIRT5 inh -3.
For O=C(C[C@H]1CC[C@@H](NC(=O)Nc2ccccc2F)[C@@H](CO)O1)NCc1ccc(-c2ccccc2)cc1 the results were E-selectin induc -1, DENV2 CPE 30*, ERAP1 HTS inh 0 and SIRT5 inh 3.
Screening O=C1CC(c2ccccc2)NN1 (stereo not drawn) returned E-selectin induc 0, PglD DTNB -3, DENV2 CPE -7 and ERAP1 HTS inh 1.
`COc1cc(CNC(=O)Nc2nc(C(N)c3ccccc3)cs2)cc(OC)c1OC` (stereo not drawn) gave E-selectin induc 0, PglD DTNB -5, DENV2 CPE 7, ERAP1 HTS inh 0 and SIRT5 inh 21*.
c1ccc2c(c1)[nH]c1nc3nncn3nc12 was read as PglD DTNB -8, DENV2 CPE 7, ERAP1 HTS inh 0 and SIRT5 inh 18*.
O=C(/C=C/c1ccccc1Cl)N(Cc1cccs1)C1CCS(=O)(=O)C1 (stereo not drawn) was read as E-selectin induc 0, PglD DTNB 2, DENV2 CPE 1, ERAP1 HTS inh 7 and SIRT5 inh -5.
Cc1noc(C)c1S(=O)(=O)N(C)C[C@H]1OCCCC[C@@H](C)Oc2ccc(NC(=O)Nc3ccc(F)cc3)cc2C(=O)N([C@H](C)CO)C[C@@H]1C was read as E-selectin induc 0, PglD DTNB -4, DENV2 CPE -7, ERAP1 HTS inh 1 and SIRT5 inh -9.
COc1ccc(CN2C[C@H](O)COC[C@H]3O[C@H](CC(=O)NCc4ccncn4)CC[C@@H]32)cc1 was read as E-selectin induc 0, PglD DTNB -1, DENV2 CPE 21*, ERAP1 HTS inh 2 and SIRT5 inh 5.
For COc1ccc(CNC(=O)CN2C(=O)C3C4C=CC(C4)C3C2=O)cc1 (stereo not drawn) the results were E-selectin induc 0, DENV2 CPE 2, ERAP1 HTS inh 2 and SIRT5 inh 109*.
For C[C@@H]1CN([C@H](C)CO)C(=O)c2ccccc2-c2ccccc2CO[C@H]1CN(C)C(=O)c1cc(Cl)cc(Cl)c1 the results were E-selectin induc 0, DENV2 CPE 29*, ERAP1 HTS inh 1 and SIRT5 inh 5.
Screening Cc1ccc(S(=O)(=O)Nc2ccc3c(c2)C(=O)N([C@@H](C)CO)C[C@@H](C)[C@@H](CN(C)C(=O)Nc2ccc(C(F)(F)F)cc2)OCCCC[C@@H](C)O3)cc1 returned E-selectin induc 0, PglD DTNB 2, DENV2 CPE 4, ERAP1 HTS inh 1 and SIRT5 inh 15*.
CCCNC(=O)C1(C)CCCN(C(=O)c2c(C)noc2C)C1 (stereo not drawn) was read as E-selectin induc 0, PglD DTNB -1, DENV2 CPE 9, ERAP1 HTS inh 3 and SIRT5 inh -4.
Nc1[nH]c(C(=O)c2ccccc2)c(-c2ccc(Cl)c(F)c2)c1C(=O)NCCc1c[nH]c2ccccc12 was read as E-selectin induc 1, DENV2 CPE 3, ERAP1 HTS inh 0 and SIRT5 inh 39*.
Nc1nccnc1C(=O)OCc1nc2sc3c(c2c(=O)[nH]1)CCCC3 was read as E-selectin induc -1, PglD DTNB 4, DENV2 CPE inconclusive, ERAP1 HTS inh -1 and SIRT5 inh 6.
For CCOc1ccc(/C=C2\SC(=S)N(C(C(=O)O)c3ccccc3)C2=O)cc1OC (stereo not drawn) the results were E-selectin induc -1, PglD DTNB -3, DENV2 CPE 2, ERAP1 HTS inh 11 and SIRT5 inh 9.
For O=C(NCc1ccc(Cl)c(Cl)c1)c1cc(C2CCCCN2C(=O)OCCF)on1 (stereo not drawn) the results were E-selectin induc 2, PglD DTNB -3, DENV2 CPE 30*, ERAP1 HTS inh 2 and SIRT5 inh 0.
Screening Cc1ccc2[nH]c(=O)c(CN(Cc3cccnc3)C(=S)NCCCN(C)C)cc2c1 returned E-selectin induc 0, DENV2 CPE 3, ERAP1 HTS inh -3 and SIRT5 inh -6.
For CCCC(=O)Nc1ccc2c(c1)C(=O)N(C)[C@H]1CC[C@H](CC(=O)NCC(F)(F)F)O[C@H]1CO2 the results were E-selectin induc 0, PglD DTNB 1 and DENV2 CPE 2.
`CCCNC(=O)N(C)C[C@H]1Oc2cc(C3=CCCC3)ccc2S(=O)(=O)N([C@H](C)CO)C[C@H]1C` gave E-selectin induc 0, PglD DTNB -4, DENV2 CPE 30* and SIRT5 inh 4.

Assay outcomes from PubChem BioAssay.
